Here are results for 23 compounds from ChEMBL document CHEMBL1128454, “Cyclization-activated prodrugs: N-(substituted 2-hydroxyphenyl and 2-hydroxypropyl)carbamates based on ring-opened derivatives of active benzoxazolones and oxazolidinones as mutual prodrugs of acetaminophen” (J Med Chem, 1995).

The structures appear in SMILES notation.

Data set [1] can be described thus: Compound was evaluated for its rate constant (Kp) which are average values of Kobs measured in the pH range 10-11 at 25 degree C (micro = 0.5 M ). The format is ADME. The essentials:
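Spectrophotometric hydrolysis in aqueous NaOH or carbonate/borax buffers, 25 °C, ionic strength 0.5 M. kp is the average of kobsd values measured over pH 10-11 (the pH-independent plateau). kobsd came from first-order ln(OD) vs time plots. Error in each rate constant about ±3%.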

The nature of data set [2]: Compound was evaluated for pKa. The format is physicochemical. The method, boiled down:
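Apparent kinetic pKa obtained by fitting the pH-rate profile (log kobsd vs pH, UV-monitored hydrolysis in NaOH and carbonate, borax, Tris or phosphate buffers) to a rate law combining the pH-independent constant with the acid dissociation constant of the prodrug hydroxyl.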

Data set [3] is described as follows: Compound was evaluated for its hydrolysis half life obtained from the relation Kobs was measured in a pH 7.4 phosphate buffer at 37 degree C (micro = 0.5 M ). Conditions: for half-life: phosphate buffer. The data set is classed as ADME. The essentials: (§1)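 Prodrug hydrolysed in pH 7.40 phosphate buffer at 37 °C (some runs at 25 °C) and monitored by UV spectrophotometry until product formation, about 10 half-lives. First-order kobsd from ln(OD) vs time, with pH checked before and after. Half-life taken as 0.693/kobsd.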

A short description of data set [4]: its hydrolysis half life in human plasma (pH 7.4). The format is ADME, organism-based. The essentials: (§2)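 Prodrug in acetonitrile or dioxane added to 0.05 M phosphate buffer pH 7.40 containing 80% human or rat plasma, about 0.04 mg/mL initial, at 37 or 25 °C. Aliquots quenched and deproteinized with 0.05 M methanolic HCl, centrifuged, then analysed by reversed-phase HPLC with diode-array detection. First-order constants from ln plots of drug or prodrug concentration vs time.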

Data set [5] in a line: its hydrolysis half life in rat plasma (pH 7.4). The format is ADME, organism-based. The essentials: as §2
Data set [6] in a line: its hydrolysis half life in phosphate buffer (pH 7.4). The data set is classed as ADME. The method, boiled down: as §1
The nature of data set [7]: its bimolecular rate constant (KOH) at 25 degree C (m = 0.5). The data set is classed as ADME. The method, boiled down:
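Hydrolysis followed by UV spectrophotometry in aqueous NaOH or buffer (carbonate, borax, Tris, phosphate) at 25 °C, ionic strength 0.5 M. Second-order constant kOH taken from the linear plot of kobsd vs [OH-] over the pH-dependent region. kobsd came from ln(OD) vs time plots. pH in the cell was read before and after reaction.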

Regarding `COc1ccc(OC(=O)Nc2cc(Cl)ccc2O)cc1`, the Kp in data set [1] turned out to be 0.0976 s⁻¹. In data set [2], this compound returned a pKa of 10.2. Also, the half-life in data set [3] was found to be 0.37 min.

`O=C(Nc1cc(Cl)ccc1O)OCC(Cl)(Cl)Cl` had a Kp in data set [1] of 1.14 s⁻¹. Also, in data set [2], the pKa was 12.7. Also, the half-life in data set [4] (read-out: T1/2) is 10.1 min; in data set [5] (read-out: T1/2), 7.5 min; in data set [3], 276000 min.

On to `CC(=O)Nc1ccc(OC(=O)NCC(O)COc2cc(C)cc(C)c2)cc1` (configuration not stated), for which the values for the half-life in data set [6], in data set [4] (read-out: T1/2) and in data set [5] (read-out: T1/2) were 416 min, 45 min and 62 min, respectively.

For the compound `O=C(Nc1cc(Cl)ccc1O)Oc1cccc(C(F)(F)F)c1`, in data set [1], the Kp was 0.7 s⁻¹. Also, the pKa in data set [2] was determined as 8.97. This compound returned a half-life in data set [3] of 0.0518 min.

`CC#CCOC(=O)Nc1cc(Cl)ccc1O` displayed a Kp in data set [1] of 5.93e-06 s⁻¹. For the same compound, the pKa in data set [2] amounted to 14.2.

`C#CCOC(=O)Nc1cc(Cl)ccc1O` showed a Kp in data set [1] of 0.00025 s⁻¹. The same compound displayed a pKa in data set [2] of 13.6. This compound also showed a T1/2 in data set [3] (buffer) of 108 min.

Compound `CNC(=O)Oc1ccc(NC(C)=O)cc1` displayed a KOH in data set [7] of 11.5 M⁻¹ s⁻¹.

In turn, `CC(=O)Nc1ccc(OC(=O)Nc2cc(C(=O)c3ccccc3)ccc2O)cc1` yielded a Kp in data set [1] of 0.0221 s⁻¹. Besides, the half-life in data set [6] worked out at 0.233 min; in data set [4] (read-out: T1/2), 10.2 min; in data set [5] (read-out: T1/2), 2.9 min; in data set [3], 0.233 min. The pKa in data set [2] stood at 9.49.

In data set [1], `O=C(Nc1cc(Cl)ccc1O)Oc1ccccc1` yielded a Kp of 0.169 s⁻¹. The compound further showed a pKa in data set [2] of 10. Also, the half-life in data set [3] stood at 0.2 min.

On to `CC(C)(C)OC(=O)Nc1ccc(OC(=O)Nc2cc(Cl)ccc2O)cc1`, for which the Kp in data set [1] was found to be 0.184 s⁻¹. This compound came in with a pKa in data set [2] of 9.8. Moreover, the half-life in data set [3] was 0.187 min.

Take `COC(=O)Nc1cc(Cl)ccc1O`: the Kp in data set [1] was 1.05e-06 s⁻¹. The pKa in data set [2] was found to be 15.5. Moreover, the half-life in data set [3] is 105000 min.

With `COc1ccccc1OCC(O)CNC(=O)Oc1ccc(NC(C)=O)cc1` (configuration not stated), the KOH in data set [7] worked out at 10.5 M⁻¹ s⁻¹. Further, the half-life in data set [6] amounted to 371 min; in data set [4] (read-out: T1/2), 59 min; in data set [5] (read-out: T1/2), 58 min.

In the case of `CC(=O)Nc1ccc(OC(=O)Nc2ccc(C(=O)c3ccccc3)cc2O)cc1`, the Kp in data set [1] was 0.119 s⁻¹. Besides, the half-life in data set [6] amounted to 0.097 min; in data set [4] it was 1 min; in data set [5], 0.233 min; in data set [3] it was 0.0965 min. The pKa in data set [2] was found to be 9.49.

For the compound `COc1ccccc1OCC(CNC(=O)Oc1ccc(NC(C)=O)cc1)OC` (configuration not stated), the half-life in data set [6] was determined as 502 min; in data set [4] (read-out: T1/2) it was 134 min; in data set [5] (read-out: T1/2) it was 153 min.

`O=C(Nc1cc(Cl)ccc1O)OCC(F)(F)F` displayed a Kp in data set [1] of 0.014 s⁻¹. The pKa in data set [2] was determined as 12.4. The compound also gave a half-life in data set [3] of 2.58 min.

In the case of `CCOC(=O)Nc1cc(Cl)ccc1O`, the Kp in data set [1] turned out to be 8.63e-07 s⁻¹. Besides, the pKa in data set [2] was 16. Further, in data set [3], the half-life is 418000 min.

`O=C(Nc1cc(Cl)ccc1O)Oc1cccc(Cl)c1` gave a Kp in data set [1] of 0.503 s⁻¹. Besides, in data set [2], the pKa came to 9.02. This compound also registered a half-life in data set [3] of 0.0634 min.

With `O=C(Nc1cc(Cl)ccc1O)OCC(Cl)Cl`, in data set [1], the Kp was found to be 0.000806 s⁻¹. Also, in data set [2], the pKa amounted to 13.2. Besides, the half-life turned out to be 105 min in data set [4] (read-out: T1/2), 53.8 min in data set [5] (read-out: T1/2) and 42.5 min in data set [3].

Turning to `O=C(Nc1cc(Cl)ccc1O)OCCCl`, in data set [1], the Kp was 2.75e-06 s⁻¹. In data set [2], this compound came in with a pKa of 14.3.

In the case of `CC(=O)Nc1ccc(OC(=O)Nc2cc(Cl)ccc2O)cc1`, the Kp in data set [1] is 0.205 s⁻¹. Besides, the half-life in data set [6] worked out at 0.118 min; in data set [4] it was 1.1 min; in data set [5], 0.833 min; in data set [3], 0.118 min. In addition, in data set [2], the pKa was found to be 9.49.

In data set [7], `COc1ccc(Cl)cc1NC(=O)Oc1ccc(NC(C)=O)cc1` returned a KOH of 510 M⁻¹ s⁻¹.

Compound `CC(=O)Nc1cccc(OC(=O)Nc2cc(Cl)ccc2O)c1` came in with a Kp in data set [1] of 0.279 s⁻¹. In data set [2], the pKa came out at 9.38. In addition, the half-life in data set [3] came out at 0.125 min.

In data set [1], `Cl.Nc1ccc(OC(=O)Nc2cc(Cl)ccc2O)cc1` showed a Kp of 0.0806 s⁻¹. In data set [2], the pKa came out at 10.4. Further, the half-life in data set [3] worked out at 0.383 min.
